Data taken from PMC8942377 (Science Advances, 2022).
Where no end group is shown, it is not given here.

Experiments:
SST1–5 = details: cited from earlier work
[1] = following intravenous infusion; cited from earlier work
mice = test: Tail flick test; assay type: in vivo, mouse; details: intrathecal, 1 mg/kg, positive control
Summary of the method: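 Mice lightly sedated with 2% isoflurane, then given one intrathecal lumbar-puncture injection (5 μl) of saline, morphine 1 mg/kg, or test compound 0.025–0.75 mg/kg. Distal two-thirds of tail dipped in 52°C water; latency to withdrawal timed by chronometer. Result taken as mean tail flick latency.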

Q: Which results are given for octreotide?
A: SS receptor subtype selectivity (SST1–5): preferentially activated SST2 over SST3 and SST5 and displayed little to no activity on SST1 or SST4; in vivo half-life [1]: 1.5 h

Q: With `CN1CC[C@]23c4c5ccc(O)c4O[C@H]2[C@@H](O)C=C[C@H]3[C@H]1C5` [Morphine] as the molecule, how does the tail flick antinociception (mice) read?
A: robust antinociception

Q: With “urotensin-II (ETPDCFWKYCV; ends and bridges not checked; cysteine pairing not given here; UniProt O95399 114-124, looked up) [UII]” as the molecule, how does the “activity at SST1–5” value (SST1–5) read?
A: low activity
